Measurements reported in ChEMBL document CHEMBL1128471, “Reversible inhibitors of the gastric (H+/K+)-ATPase. 4. Identification of an inhibitor with an intermediate duration of action” (J Med Chem, 1995).

What was measured:
[1] = molecular target: T1, Potassium-transporting ATPase (Rattus norvegicus) (UniProt P09626+P18598); experiment: Inhibition of pentagastrin-stimulated gastric acid secretion at a single dose of 10 umol/kg.; assay type: functional; details: Stomach
Summary of the method: (§1)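 Anesthetized, lumen-perfused rats were given pentagastrin to stimulate gastric acid secretion, and compounds were given iv. The value is an ED50 (µmol/kg iv) with 95% confidence limits, or percent inhibition ± SEM at a single 10 µmol/kg iv dose.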

[2] = molecular target: Potassium-transporting ATPase (Sus scrofa, UniProt P19156); experiment: Inhibition of K+ -stimulated gastric ATPase activity was measured using lyophilized gastric vesicles at pH 7; assay type: tissue-based, Stomach
Potassium-transporting ATPase, sequence (P18434 whole entry): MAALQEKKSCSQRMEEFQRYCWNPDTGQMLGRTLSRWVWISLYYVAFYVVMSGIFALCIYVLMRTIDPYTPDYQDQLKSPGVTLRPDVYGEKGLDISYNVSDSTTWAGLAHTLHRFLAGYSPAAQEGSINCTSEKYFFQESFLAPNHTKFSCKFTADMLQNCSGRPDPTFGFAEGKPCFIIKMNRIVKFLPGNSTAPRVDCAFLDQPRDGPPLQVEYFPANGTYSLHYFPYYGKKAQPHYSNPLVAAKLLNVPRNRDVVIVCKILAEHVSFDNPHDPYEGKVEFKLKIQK
Potassium-transporting ATPase, sequence (P19156 whole entry): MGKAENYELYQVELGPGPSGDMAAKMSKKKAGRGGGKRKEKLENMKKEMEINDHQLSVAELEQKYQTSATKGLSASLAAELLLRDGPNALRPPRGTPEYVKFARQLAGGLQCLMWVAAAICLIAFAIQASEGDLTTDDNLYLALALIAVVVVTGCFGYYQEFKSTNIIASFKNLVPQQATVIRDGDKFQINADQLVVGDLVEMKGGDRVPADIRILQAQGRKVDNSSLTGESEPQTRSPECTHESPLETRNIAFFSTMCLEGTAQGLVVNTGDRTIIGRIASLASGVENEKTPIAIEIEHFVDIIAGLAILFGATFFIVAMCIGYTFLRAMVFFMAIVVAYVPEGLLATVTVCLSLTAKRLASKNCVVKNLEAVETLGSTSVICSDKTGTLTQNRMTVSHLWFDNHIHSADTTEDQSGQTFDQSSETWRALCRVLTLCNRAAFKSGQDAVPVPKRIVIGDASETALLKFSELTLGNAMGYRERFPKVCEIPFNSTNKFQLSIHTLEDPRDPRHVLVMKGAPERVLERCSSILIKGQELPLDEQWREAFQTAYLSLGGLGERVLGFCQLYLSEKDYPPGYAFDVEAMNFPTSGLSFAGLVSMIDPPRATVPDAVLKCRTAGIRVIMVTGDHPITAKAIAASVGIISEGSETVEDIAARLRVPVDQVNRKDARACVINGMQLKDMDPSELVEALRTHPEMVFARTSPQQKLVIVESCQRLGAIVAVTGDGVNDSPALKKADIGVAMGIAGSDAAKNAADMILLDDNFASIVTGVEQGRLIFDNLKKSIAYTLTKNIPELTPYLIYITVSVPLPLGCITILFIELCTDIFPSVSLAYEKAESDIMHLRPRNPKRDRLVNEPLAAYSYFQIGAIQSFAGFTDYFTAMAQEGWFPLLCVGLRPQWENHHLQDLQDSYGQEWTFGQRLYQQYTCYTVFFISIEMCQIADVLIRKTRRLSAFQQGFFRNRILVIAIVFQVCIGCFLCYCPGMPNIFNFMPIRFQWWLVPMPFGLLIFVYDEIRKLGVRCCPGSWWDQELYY
Summary of the method: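 K+-stimulated ATPase activity was measured in lyophilized (permeabilized) gastric vesicles at pH 7. The value is an IC50, or percent inhibition at the stated concentration where no IC50 could be determined.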

[3] = molecular target: T1, Potassium-transporting ATPase (Rattus norvegicus); experiment: Inhibition of pentagastrin-stimulated gastric acid secretion in the anesthetized rat after iv administration; assay type: functional, organism-based; details: Stomach; summary of the method: as §1
Canis familiaris = experiment: Mean percent peak inhibition of histamine-stimulated gastric acid secretion in the heidenhain pouch dog following a single dose of 1 umol/kg through iv administration.; assay type: functional; details: Canis lupus familiaris, Stomach

Row | SMILES | inhibition [1] [%] | IC50 [2] [µM] | ED50 [3] [µmol/kg] | inhibition in vivo at 1 µmol/kg (Canis familiaris) [%]
1 | CCCC(=O)c1cnc2c(OCCCC(=O)OCC)cccc2c1Nc1ccccc1C | 52 | 1.6 |  | 
2 | CCCC(=O)c1cnc2c(CC(=O)O)cccc2c1Nc1ccccc1C | 24 | 7.2 |  | 
3 | CCCC(=O)c1cnc2c(OCCCN(C)CCCc3ccccc3)cccc2c1Nc1ccccc1C | 52 | 0.74 |  | 
4 | CCCC(=O)c1cnc2ccccc2c1Nc1ccccc1C |  |  | 5.45 | 
5 | CCCC(=O)c1cnc2c(N)cccc2c1Nc1ccccc1C | 59 | 6 |  | 
6 | CCCC(=O)c1cnc2c(C=O)cccc2c1Nc1ccccc1C | 64 | 1.2 |  | 51
7 | CCCC(=O)c1cnc2c(OC)cccc2c1Nc1ccc(O)cc1 | 39 | 0.67 |  | 
8 | CCCC(=O)c1cnc2c(OC)cccc2c1Nc1ccccc1OCC |  | 2 | 4.9 | 
9 | CCCC(=O)c1cnc2c(OCCCc3cnc[nH]3)cccc2c1Nc1c(C)cccc1C |  | 0.6 |  | 
10 | CCCC(=O)c1cnc2c(OCCCN3CCOCC3)cccc2c1Nc1ccccc1C | 48 | 0.89 |  | 
11 | CCCC(=O)c1cnc2c(OCCCC(=O)Nc3ccncc3)cccc2c1Nc1ccccc1C | 46 | 2.6 |  | 
12 | CCCC(=O)c1cnc2c(OC)cccc2c1Nc1c(C)cc(C)cc1C |  | 3.1 | 10.8 | 
13 | CCCC(=O)c1cnc2c(OCCN(C)C)cccc2c1Nc1ccccc1C | 22 | 0.52 |  | 
14 | CCC(=O)c1cnc2c(O)cccc2c1Nc1ccc(F)cc1C | 48 | 1.9 |  | 
15 | CCCC(=O)c1cnc2c(NCCc3cnc[nH]3)cccc2c1Nc1ccccc1C |  | 1.4 |  | 
16 | CCCC(=O)c1cnc2ccc(O)cc2c1Nc1ccc(O)cc1C | 51 | 0.071 |  | 
17 | CCCC(=O)c1cnc2c(OCCCc3c[nH]cn3)cccc2c1Nc1c(C)cccc1C | 40 |  |  | 
18 | CCCC(=O)c1cnc2c(C)cccc2c1Nc1ccccc1Cl |  | 6.3 |  | 
19 | CCCC(=O)c1cnc2c(NCCCN3CCOCC3)cccc2c1Nc1ccccc1C | 47 | 2.4 |  | 
20 | CCCC(=O)c1cnc2c(OC)cc(O)cc2c1Nc1ccc(F)cc1C | 54 | 2.1 |  | 
21 | CCCC(=O)c1cnc2c(CC(=O)OC)cccc2c1Nc1ccccc1C | 43 | 5.4 |  | 
22 | CCCC(=O)c1cnc2c(OCCCNc3ccccn3)cccc2c1Nc1c(C)cccc1C | 49 | 0.9 |  | 

Row | SMILES | inhibition [1] [%] | IC50 [2] [µM] | ED50 [3] [µmol/kg] | inhibition in vivo at 1 µmol/kg (Canis familiaris) [%]
23 | CCCC(=O)c1cnc2c(OC)cccc2c1Nc1c(C)cc2c(c1C)OCO2 | 51 |  |  | 
24 | CCCC(=O)c1cnc2c(OC)cccc2c1Nc1ccc(NC(C)=O)cc1C |  | 12 |  | 
25 | CCCC(=O)c1cnc2c(C3COCO3)cccc2c1Nc1ccccc1C (stereo not drawn) | 31 | 36 |  | 
26 | CCCC(=O)c1cnc2c(C3OC3CO)cccc2c1Nc1ccccc1C (stereo in doubt; 29b) [listing 1 of 2 here] |  | 3.1 |  | 
27 | CCCC(=O)c1cnc2c(N)cccc2c1Nc1c(C)cccc1C | 57 | 5.8 |  | 
28 | CCCC(=O)c1cnc2c(OCCCO)cccc2c1Nc1c(C)cccc1C | 75 | 1.21 |  | 
29 | CCCC(=O)c1cnc2c(O)cccc2c1Nc1ccc(F)cc1C | 33 | 7.6 |  | 
30 | CCCC(=O)c1cnc2c(NCCO)cccc2c1Nc1ccccc1C | 62 | 7.1 |  | 
31 | CCCC(=O)c1cnc2c(OCCCN(C)C)cccc2c1Nc1ccc(F)cc1C | 37 |  |  | 
32 | CCCC(=O)c1cnc2c(C(O)CN(C)C)cccc2c1Nc1ccccc1C (stereo not drawn) | 11 |  |  | 
33 | CCCC(=O)c1cnc2c(OC)cccc2c1Nc1ccccc1COC | 43 |  |  | 
34 | CCCC(=O)c1cnc2c(OC)cccc2c1Nc1c(C)cc(O)c(O)c1C | 50 | 2.8 |  | 
35 | CCCC(=O)c1cnc2c(COC(=O)CC)cccc2c1Nc1ccccc1C |  | 18.4 |  | 
36 | CCCC(=O)c1cnc2c(OC)cccc2c1Nc1ccc(C)cc1C | 59 | 4.3 |  | 
37 | CCCC(=O)c1cnc2c(C3OC3CO)cccc2c1Nc1ccccc1C (stereo in doubt; 29a) | 56 |  |  | 
38 | CCCC(=O)c1cnc2c(OC)cccc2c1Nc1ccc(N(C)C)cc1C | 20 | 2.32 |  | 
39 | CCCC(=O)c1cnc2ccc(O)cc2c1Nc1ccccc1C | 58 | 0.24 |  | 
40 | CCCC(=O)c1cnc2c(C(C)=O)cccc2c1Nc1ccccc1C | 37 | 1.5 |  | 
41 | CCC(=O)c1cnc2c(O)cccc2c1Nc1ccccc1C | 45 | 0.86 |  | 
42 | CCCC(=O)c1cnc2c(C(C)=O)cccc2c1Nc1ccc(O)cc1C | 44 | 0.55 |  | 
43 | CCCC(=O)c1cnc2c(OC)cccc2c1Nc1c(OC)cc(OC)cc1OC | 24 | 4.6 |  | 
44 | CCCC(=O)c1cnc2c(COC(=O)NC)cccc2c1Nc1ccccc1C | 49 | 6.6 |  | 

Row | SMILES | inhibition [1] [%] | IC50 [2] [µM] | ED50 [3] [µmol/kg] | inhibition in vivo at 1 µmol/kg (Canis familiaris) [%]
45 | CCCC(=O)c1cnc2c(Oc3ccnc(Cl)c3)cccc2c1Nc1ccccc1C | 33 | 6.9 |  | 
46 | CCCC(=O)c1cnc2c(OCCOCCO)cccc2c1Nc1ccc(F)cc1C | 49 |  |  | 
47 | CCCC(=O)c1cnc2c(OCCCc3nc4ccccc4[nH]3)cccc2c1Nc1c(C)cccc1C | 50 | 1.4 |  | 
48 | CCCC(=O)c1cnc2c(OCCCN3CCCCC3)cccc2c1Nc1ccccc1C | 31 | 0.5 |  | 
49 | Cc1ccccc1Nc1c(C(=O)C(C)C)cnc2c(CO)cccc12 |  |  | 1.86 | 
50 | CCCC(=O)c1cnc2c(OCCCC(N)=O)cccc2c1Nc1c(C)cccc1C | 72 | 2.2 |  | 
51 | CCCC(=O)c1cnc2c(OC)cccc2c1Nc1ccccc1CO | 33 |  |  | 
52 | CCCC(=O)c1cnc2c(C(=O)OC)cccc2c1Nc1ccccc1C |  | 0.58 | 13.4 | 
53 | CCCC(=O)c1cnc2c(OC)cccc2c1Nc1ccccc1O | 41 | 1.3 |  | 
54 | CCCC(=O)c1cnc2c(OC)cccc2c1Nc1ccc(OCCCn2ccnc2)cc1C |  | 34 |  | 
55 | CCCC(=O)c1cnc2c(CO)cccc2c1Nc1ccc(F)cc1C | 55 |  |  | 
56 | CCCC(=O)c1cnc2cc(O)ccc2c1Nc1ccccc1C | 56 | 1.2 |  | 
57 | CCCC(=O)c1cnc2ccc(N)cc2c1Nc1c(C)cccc1C | 35 | 0.16 |  | 
58 | CCCC(=O)c1cnc2c(OCCCN(C)Cc3ccccc3)cccc2c1Nc1ccccc1C | 39 | 0.65 |  | 
59 | CCCC(=O)c1cnc2c(OCCOCCOCCO)cccc2c1Nc1ccc(F)cc1C | 51 | 3.6 |  | 
60 | CCCC(=O)c1cnc2c(OC)cccc2c1Nc1cc(CO)ccc1C | 25 |  |  | 
61 | CCC(=O)c1cnc2c(OCCCNc3nccs3)cccc2c1Nc1c(C)cccc1C | 48 | 1.7 |  | 
62 | CCCC(=O)c1cnc2c(C)cccc2c1Nc1ccc(OC)cc1C |  | 1.7 | 4.7 | 
63 | Cc1ccccc1Nc1c(C(=O)C(C)C)cnc2c(O)cccc12 | 48 | 1.2 |  | 
64 | CCCC(=O)c1cnc2c(OC)cccc2c1Nc1cccc(CO)c1C | 44 | 6 |  | 
65 | CCCC(=O)c1cnc2c(OC)cccc2c1Nc1ccc(OC)cc1OC | 53 | 2.1 |  | 
66 | CCCC(=O)c1cnc2c(OC)cccc2c1Nc1cc(C)ccc1C | 48 | 2.5 |  | 

Row | SMILES | inhibition [1] [%] | IC50 [2] [µM] | ED50 [3] [µmol/kg] | inhibition in vivo at 1 µmol/kg (Canis familiaris) [%]
67 | C=CC(O)c1cccc2c(Nc3ccccc3C)c(C(=O)CCC)cnc12 (stereo not drawn) | 49 | 0.66 |  | 
68 | CCCC(=O)c1c(C)nc2ccccc2c1Nc1ccccc1C |  | 34 |  | 
69 | CCCC(=O)c1cnc2c(O)cccc2c1Nc1ccccc1C | 39 | 3.3 |  | 
70 | CCCC(=O)c1cnc2c(OC)cccc2c1Nc1cc(C)cc(C)c1 | 39 | 11.3 |  | 
71 | CCCC(=O)c1cnc2c(OCCO)cccc2c1Nc1ccc(O)cc1C | 70 | 0.21 |  | 
72 | CCCC(=O)c1cnc2ccc(OC)cc2c1Nc1ccccc1C | 59 | 7 |  | 
73 | CCCC(=O)c1cnc2c(OCCCC(=O)NC(C)(C)CO)cccc2c1Nc1c(C)cccc1C | 61 | 2.8 |  | 
74 | CCCC(=O)c1cnc2ccc(CO)cc2c1Nc1ccccc1C | 46 |  |  | 
75 | Cc1cc(F)ccc1Nc1c(C(=O)C(C)C)cnc2c(O)cccc12 | 20 | 2.7 |  | 
76 | CCCC(=O)c1cnc2c(C3OC3CO)cccc2c1Nc1ccccc1C (stereo in doubt; 29b) [listing 2 of 2 here] | 52 |  |  | 
77 | CCCC(=O)c1cnc2c(C(N)=O)cccc2c1Nc1ccccc1C | 39 | 1.9 |  | 
78 | COCCOc1cccc2c(Nc3ccc(F)cc3C)c(C(=O)C(C)C)cnc12 | 57 | 1.7 |  | 
79 | CCCC(=O)c1cnc2c(/C=C/CO)cccc2c1Nc1ccccc1C | 68 | 2.3 |  | 17
80 | CCCC(=O)c1cnc2c(OCCCN(C)C)cccc2c1Nc1ccccc1C | 43 | 0.39 |  | 14
81 | CCCC(=O)c1cnc2c(OC)cccc2c1Nc1ccc(N)cc1C | 15 | 1.5 |  | 
82 | CCCC(=O)c1cnc2c(NCCc3c[nH]cn3)cccc2c1Nc1ccccc1C | 31 |  |  | 
83 | CCCC(=O)c1cnc2c(OC)cccc2c1Nc1ccc(NS(C)(=O)=O)cc1C |  | 45 |  | 
84 | CCC(=O)c1cnc2c(Oc3ccccn3)cccc2c1Nc1c(C)cccc1C | 77 | 4.7 |  | 81
85 | CCCC(=O)c1cnc2c(C(O)CN3CCOCC3)cccc2c1Nc1ccccc1C (stereo not drawn) | 4 |  |  | 
86 | CCCC(=O)c1cnc2c(OCCCN3CCCC3)cccc2c1Nc1ccccc1C | 31 | 0.51 |  | 
87 | CCCC(=O)c1cnc2c(OC)cc(O)cc2c1Nc1ccccc1C | 63 | 1.3 |  | 
